This test deals with P2Y purinoceptor 2 (Homo sapiens, UniProt P41231). Kind of test: Displacement of (E)-2-((5-(7-Chloro-2-((3-((2-(6-(3-(5,5-difluoro-7,9-dimethyl-5H-5-lambda4,6-lambda4-dipyrrolo[1,2-c:2,1-f ][1,3,2]diazaborinin-3-yl)-propanamido)hexanamido)ethyl)amino)-3-oxopropyl)amino)-4Hbenzo[5,6]cyclohepta[1,2-d]thiazol-4-yl)-2-oxo-4-thioxo-3,4-dihydropyrimidin-1(2H)-yl)methyl)-N-(1H-tetrazol-5-yl)thiazole-4-carboxamide from human N-terminal NLuc-tagged P2Y2R expressed in human 1321N1 cells incubated for 1 hr by furimazine-based NanoBRET assay. In a few lines: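 Competition binding in 1321N1 cells expressing N-terminal NanoLuc-hP2Y2R. The fluorescent tracer was used at 1 µM (or the bodipy A tracer at 100 nM) against increasing concentrations of unlabeled ligand. After furimazine addition the BRET signal was read and pKi estimated; mean ± SEM of separate experiments.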
(In general: Bioluminescence resonance energy transfer reports proximity on the nanometre scale.)

The structures appear in SMILES notation.

2 compounds from BindingDB's records for doi:10.1021/acs.jmedchem.8b00139 (University Park Nottingham, 2018) can be followed below.

P2Y purinoceptor 2, sequence (P41231 whole entry): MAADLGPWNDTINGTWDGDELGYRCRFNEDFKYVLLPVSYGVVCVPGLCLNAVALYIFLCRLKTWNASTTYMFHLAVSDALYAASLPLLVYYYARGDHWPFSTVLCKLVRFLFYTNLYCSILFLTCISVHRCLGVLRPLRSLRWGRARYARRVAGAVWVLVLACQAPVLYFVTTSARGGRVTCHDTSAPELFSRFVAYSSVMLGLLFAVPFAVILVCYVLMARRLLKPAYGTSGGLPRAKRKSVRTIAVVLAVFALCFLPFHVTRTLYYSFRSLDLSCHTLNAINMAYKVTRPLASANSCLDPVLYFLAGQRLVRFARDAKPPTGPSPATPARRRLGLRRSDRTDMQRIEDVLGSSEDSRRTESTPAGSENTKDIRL

Take `CCOCCNc1nc2c(s1)C=Cc1cc(Cl)ccc1[C@@H]2c1cn(C)c(=O)[nH]c1=S`: the affinity, expressed as Ki, was 5250 nM.
`CCOCCNc1nc2c(s1)C=Cc1cc(Cl)ccc1[C@H]2c1cn(C)c(=O)[nH]c1=S` came in with a Ki of 275 nM.

As a reminder, the Ki is the equilibrium dissociation constant of an inhibitor or competing ligand from its target. Low readings indicate a stronger hold on the target, high ones a looser hold on the target.
